From ChEMBL document CHEMBL4477197, “Antitumor Activity of Spicatoside A by Modulation of Autophagy and Apoptosis in Human Colorectal Cancer Cells” (J Nat Prod, 2016)
The source made the active and inactive calls. The calls are words filed in the database; no cut-off is given here.

Legend:
[1] = tested on: A549; experiment: Antiproliferative activity against human A549 cells after 24 to 72 hrs by SRB assay; type: functional, cell-based
Procedure, shortened: (§1)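 Cells from ATCC were grown at 37 °C in 5% CO2, in RPMI 1640 (A549, HCT116, SNU-638) or DMEM (MDA-MB-231, SK-HEP-1, MRC5) with 10% FBS. They were seeded at 6 × 10^3 cells/well for 24 h, then exposed for 72 h. Cells were TCA-fixed, stained with 0.4% SRB, and read at 515 nm against day-zero plates. IC50 came from nonlinear regression, as means ± SD.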

[2] = tested on: HCT-116; experiment: Antiproliferative activity against human HCT116 cells after 24 to 72 hrs by SRB assay; type: functional, cell-based; procedure, shortened: as §1
[3] = tested on: SNU-638; experiment: Antiproliferative activity against human SNU638 cells after 24 to 72 hrs by SRB assay; type: functional, cell-based; procedure, shortened: as §1
[4] = tested on: SK-HEP1; experiment: Antiproliferative activity against human SKHEP1 cells after 24 to 72 hrs by SRB assay; type: functional, cell-based; procedure, shortened: as §1
[5] = tested on: MRC5; experiment: Antiproliferative activity against human MRC5 cells after 24 to 72 hrs by SRB assay; type: cell-based; procedure, shortened: as §1
[6] = tested on: HCT-116; experiment: Induction of autophagy in human HCT116 cells assessed as accumulation of LC3-2 after 24 hrs by Western blot analysis; type: functional, cell-based
Procedure, shortened: (§2)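 HCT116 cells were cultured 24 h with the indicated concentrations. Lysates were made in SDS buffer with NaF and orthovanadate and quantified by BCA; 10–30 μg protein was separated by 6–15% SDS-PAGE and transferred to PVDF. After 5% BSA blocking, blots were probed for LC3-II, beclin 1, p62, LAMP1 and cathepsin D, with ECL detection.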

[7] = tested on: HCT-116; experiment: Induction of autophagy in human HCT116 cells assessed as downregulation of p62 expression at 10 to 30 uM after 24 hrs by Western blot analysis; type: functional, cell-based; procedure, shortened: as §2
[8] = Inhibition of PI3K/Akt/mTOR in human HCT116 cells assessed as downregulation of PI3K p85 at 10 to 30 uM after 24 hrs by Western blot analysis; type: cell-based
Procedure, shortened: (§3)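 HCT116 cells (RPMI 1640, 10% FBS, 37 °C, 5% CO2) exposed to the compound for 24 h, then lysed in 2× SDS sample buffer with NaF and orthovanadate and boiled. BCA-normalised protein (10−30 μg) run on 6−15% SDS-PAGE and blotted to PVDF. Blocked in 5% BSA/PBS-Tween, probed for PI3K, PTEN, Akt and mTOR, and detected by ECL. Blots are representative of three determinations.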

[9] = Inhibition of PI3K/Akt/mTOR in human HCT116 cells assessed as suppression of Akt phosphorylation at Ser473 at 10 to 30 uM after 24 hrs by Western blot analysis; type: cell-based; procedure, shortened: as §3
[10] = biological target: c-Jun N-terminal kinase, JNK (Homo sapiens) (UniProt P45983+P53779+P45984); experiment: Activation of JNK in human HCT116 cells after 24 hrs by Western blot analysis; type: cell-based
[11] = biological target: Cellular tumor antigen p53 (Homo sapiens) (UniProt P04637); experiment: Induction of p53 expression in human HCT116 cells after 24 hrs by Western blot analysis; type: cell-based
[12] = tested on: HCT-116; experiment: Induction of apoptosis in human HCT116 cells assessed as cell shrinkage after 48 hrs; type: functional, cell-based
[13] = tested on: HCT-116; experiment: Induction of apoptosis in human HCT116 cells at 20 uM after 48 hrs by Annexin V-FITC/propidium iodide staining based flow cytometry; type: functional
Procedure, shortened: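 HCT116 cells were treated 48 h, then resuspended in binding buffer at 1 × 10^6 cells/mL. They were stained with annexin V-FITC and PI for 20 min at room temperature in the dark, diluted and analyzed immediately by flow cytometry for annexin V-positive cells. n = 3.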

[14] = tested on: HCT-116; experiment: Induction of apoptosis in human HCT116 cells assessed as activation of caspase 3 at 10 to 30 uM after 48 hrs by Western blot analysis; type: functional, cell-based
Procedure, shortened: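 HCT116 cells were treated with the indicated concentrations for 48 h. Lysates were prepared in SDS sample buffer and 10–30 μg protein was separated by SDS-PAGE, blotted to PVDF and blocked in 5% BSA. Cleaved caspase-8, -9, -3 and PARP were detected by ECL.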

[15] = tested on: HCT-116; experiment: Induction of autophagy in human HCT116 cells assessed as increase in LC3-2 expression at 30 uM at 24 hrs by Western blot analysis; type: functional, cell-based
[16] = tested on: HCT-116; experiment: Growth inhibition of human HCT116 cells at 5 to 40 uM in presence of autophagy inhibitor 3-MA after 48 hrs by SRB assay; type: functional, cell-based
Procedure, shortened: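 SRB proliferation assay on HCT116 cells given graded concentrations for 48 h with or without 2 mM 3-MA. Cells were TCA-fixed, stained with 0.4% SRB, solubilized in 10 mM Tris pH 10.0 and read at 515 nm. Growth was normalized to day-zero and vehicle wells. Means ± SD, n = 3.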

[17] = tested on: HCT-116; experiment: Induction of caspase 8 cleavage in human HCT116 cells at 30 uM after 48 hrs in presence of caspase 8 inhibitor z-IETD-FMK by Western blot analysis; type: functional, cell-based
Procedure, shortened: (§4)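 HCT116 cells were cultured 48 h with 30 μM compound, with or without 20 μM z-IETD-FMK. Lysates were made in SDS loading buffer and 10–30 μg protein was resolved by 6–15% SDS-PAGE and transferred to PVDF. Blots were probed for cleaved caspase-8, beclin 1, cleaved beclin 1 and LC3-II, and detected by ECL.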

[18] = tested on: HCT-116; experiment: Induction of beclin 1 cleavage in human HCT116 cells at 30 uM after 48 hrs in presence of caspase-8 inhibitor z-IETD-FMK by Western blot analysis; type: functional, cell-based; procedure, shortened: as §4
[19] = Toxicity in BALB/c-nu mouse xenografted with human HCT116 cells assessed as change in body weight at 2.5 to 5 mg/kg, ip administered three times per week for 28 days measured during compound dosing relative to control; type: organism-based; conditions: in vivo, 672 h
Procedure, shortened: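 Nude mice carried subcutaneous flank HCT116 implants (2 × 10^6 cells in 200 μL medium). At about 200 mm3 they were randomised into groups of five. Compound at 2.5 or 5 mg/kg in saline with 0.5% Tween 80 was given ip three times weekly for 4 weeks; controls received vehicle. Body weight was monitored throughout for toxicity.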

[20] = tested on: HCT-116; experiment: Antitumor activity against human HCT116 cells xenografted in BALB/c-nu mouse assessed as inhibition of tumor weight at 5 mg/kg, ip administered three times per week for 28 days measured post dosing relative to control; type: functional; conditions: HCT-116, ip, 672 h
Procedure, shortened: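 Nude mice bearing subcutaneous HCT116 flank tumors (2 × 10^6 cells) were randomized at ~200 mm3, five per group. Dosing was 2.5 or 5 mg/kg ip in saline/0.5% Tween 80, three times weekly for 28 days, with vehicle controls. Tumors were excised on day 28 and weighed; inhibition was expressed against the vehicle group.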

[21] = tested on: Mus musculus; experiment: Inhibition of Ki-67 expression in human HCT116 cells xenografted in BALB/c-nu mouse at 2.5 to 5 mg/kg, ip administered three times per week for 28 days measured post dosing by hematoxylin staining based inverted phase-contrast microscopy; type: functional, organism-based
Procedure, shortened: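 Day-28 xenograft tumors were fixed in 4% paraformaldehyde, paraffin-embedded and serially sectioned. Sections were deparaffinized, rehydrated, antigen-retrieved and immunostained for Ki-67 with HRP detection, then counterstained with hematoxylin. Slides were viewed by inverted phase-contrast microscopy at 200×.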

Cellular tumor antigen p53 (Homo sapiens), sequence (P04637 whole entry, looked up): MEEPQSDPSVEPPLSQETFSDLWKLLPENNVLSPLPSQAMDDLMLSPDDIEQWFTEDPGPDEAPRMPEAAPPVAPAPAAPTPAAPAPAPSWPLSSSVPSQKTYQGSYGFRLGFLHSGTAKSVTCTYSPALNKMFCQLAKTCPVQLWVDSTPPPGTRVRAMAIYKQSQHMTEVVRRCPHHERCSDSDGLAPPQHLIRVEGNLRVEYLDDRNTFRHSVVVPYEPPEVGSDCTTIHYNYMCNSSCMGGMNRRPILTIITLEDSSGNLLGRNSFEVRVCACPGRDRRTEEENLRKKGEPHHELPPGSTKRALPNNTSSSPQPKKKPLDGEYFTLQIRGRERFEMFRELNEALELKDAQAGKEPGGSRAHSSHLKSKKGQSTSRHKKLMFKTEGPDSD

IC50 [1]: 26 µM
IC50 [2]: 13.8 µM
IC50 [3]: 14.8 µM
IC50 [4]: 15.5 µM
Activity [10]: inactive
Activity [11]: Dose-dependent effect
SMILES: C[C@H]1CC[C@@]2(OC1)O[C@H]1C[C@H]3[C@@H]4CC=C5C[C@@H](O)C[C@@H](O[C@@H]6O[C@H](C)[C@H](O)[C@H](O[C@@H]7OC[C@@H](O)[C@H](O)[C@H]7O)[C@H]6O[C@@H]6O[C@H](CO)[C@@H](O)[C@H](O)[C@H]6O)[C@]5(C)[C@H]4CC[C@]3(C)[C@H]1[C@@H]2C
IC50 [5]: 82 µM
Activity [6]: Dose-dependent effect
Activity [7]: Active
inhibition [8]: Active
inhibition [9]: Active
Activity [12]: Active
Activity [13]: 18.58%
Activity [14]: Active
Activity [15]: Active
growth inhibition (GI) [16]: Active
Activity [17]: inactive
Activity [18]: inactive
Activity [19]: Non-Toxic
inhibition in vivo at 5 mg/kg [20]: 56.6%
inhibition [21]: Active
